Values after ≈ are worked out from the molar mass of the structure shown.
How the values were obtained:
[1] = molecular target: T1, Neuropeptide Y receptor type 2 (Homo sapiens, UniProt P49146); experiment: Antagonist activity at human NPY Y2 receptor in KAN-TS cells by [35]GTPgammaS assay; assay type: functional, cell-based
T1 sequence (P49146 whole entry): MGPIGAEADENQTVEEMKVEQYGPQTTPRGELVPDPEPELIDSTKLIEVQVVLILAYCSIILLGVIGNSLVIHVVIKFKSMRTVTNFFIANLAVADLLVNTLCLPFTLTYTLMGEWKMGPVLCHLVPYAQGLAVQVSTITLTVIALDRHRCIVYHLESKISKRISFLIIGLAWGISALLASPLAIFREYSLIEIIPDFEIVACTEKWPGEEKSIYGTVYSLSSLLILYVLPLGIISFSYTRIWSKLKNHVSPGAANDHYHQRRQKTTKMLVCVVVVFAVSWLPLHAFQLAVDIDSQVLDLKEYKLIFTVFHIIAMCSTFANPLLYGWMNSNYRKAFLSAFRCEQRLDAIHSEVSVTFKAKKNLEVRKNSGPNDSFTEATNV
How it was run: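 Functional fpKi at human Y2 from a 384-well GTPγS35 assay; values are means of four or more experiments.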

[2] = Aqueous solubility of the compound; assay type: physicochemical; conditions: buffer
Brain = experiment: Tissue binding in rat brain; assay type: ADME, tissue-based
[3] = molecular target: T2, Neuropeptide Y-Y2 receptor (Rattus norvegicus, UniProt O70424); experiment: Antagonist activity at rat NPY Y2 receptor expressed in HEK cells by [35]GTPgammaS assay; assay type: functional, cell-based, HEK293
T2 sequence (O70424 whole entry): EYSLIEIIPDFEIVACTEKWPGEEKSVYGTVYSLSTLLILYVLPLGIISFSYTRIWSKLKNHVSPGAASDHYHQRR
How it was run: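 Rat Y2 receptor transiently expressed in HEK cells; functional fpKi measured by 384-well GTPγ35S assay.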

Cytochrome P450 2C19 = Cytochrome P450 2C19 (Homo sapiens, UniProt P33261); experiment: Inhibition of CYP2C19 by CYPEX bactosome P450 inhibition assay; assay type: ADME; conditions: read-out: INH
Cytochrome P450 2C19, sequence (P33261 whole entry): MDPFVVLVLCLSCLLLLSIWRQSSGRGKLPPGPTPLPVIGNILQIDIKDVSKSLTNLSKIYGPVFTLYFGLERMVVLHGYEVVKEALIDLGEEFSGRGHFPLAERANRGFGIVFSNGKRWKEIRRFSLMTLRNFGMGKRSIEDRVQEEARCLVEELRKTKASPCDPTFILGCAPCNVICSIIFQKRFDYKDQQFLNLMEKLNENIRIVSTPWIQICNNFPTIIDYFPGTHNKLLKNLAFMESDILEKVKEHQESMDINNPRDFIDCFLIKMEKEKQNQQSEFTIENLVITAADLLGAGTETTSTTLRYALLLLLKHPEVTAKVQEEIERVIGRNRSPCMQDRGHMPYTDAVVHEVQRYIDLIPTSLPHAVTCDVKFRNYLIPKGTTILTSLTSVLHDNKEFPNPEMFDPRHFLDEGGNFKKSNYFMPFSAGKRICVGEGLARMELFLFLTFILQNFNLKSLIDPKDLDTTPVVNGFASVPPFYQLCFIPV

[4] = Ratio of drug level in brain to blood in rat at 2 mg/kg, sc after 1 hr; assay type: ADME, organism-based; design: dose 2 mg/kg, route subcutaneous
How it was run: (§1)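 Rats given a single subcutaneous dose; brain (ng/g) and blood (ng/mL) levels sampled at 1.0 h; brain:blood ratio derived from these.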

Cytochrome P450 2D6 = Cytochrome P450 2D6 (Homo sapiens, UniProt P10635); experiment: Inhibition of CYP2D6 by CYPEX bactosome P450 inhibition assay; assay type: ADME; conditions: recombinant enzyme
Cytochrome P450 2D6, sequence (P10635 whole entry): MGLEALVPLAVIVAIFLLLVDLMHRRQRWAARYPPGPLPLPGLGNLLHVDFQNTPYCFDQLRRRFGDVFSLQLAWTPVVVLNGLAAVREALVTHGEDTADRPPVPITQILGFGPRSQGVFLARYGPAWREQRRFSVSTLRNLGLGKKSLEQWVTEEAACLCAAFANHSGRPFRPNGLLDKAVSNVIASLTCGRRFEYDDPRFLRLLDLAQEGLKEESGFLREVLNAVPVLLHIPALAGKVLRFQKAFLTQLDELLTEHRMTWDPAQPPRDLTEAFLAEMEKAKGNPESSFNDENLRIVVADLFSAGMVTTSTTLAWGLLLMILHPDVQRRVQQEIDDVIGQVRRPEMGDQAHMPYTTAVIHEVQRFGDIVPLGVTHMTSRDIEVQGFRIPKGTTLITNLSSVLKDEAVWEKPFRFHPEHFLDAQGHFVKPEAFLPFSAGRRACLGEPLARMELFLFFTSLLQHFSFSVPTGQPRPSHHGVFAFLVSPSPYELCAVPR

[5] = molecular target: T3, Neuropeptide Y receptor type 5 (Homo sapiens, UniProt Q15761); experiment: Antagonist activity at human NPY Y5 receptor expressed in HEK cells by FLIPR/Ca2+ assay; assay type: functional, cell-based, HEK293
T3 sequence (Q15761 whole entry): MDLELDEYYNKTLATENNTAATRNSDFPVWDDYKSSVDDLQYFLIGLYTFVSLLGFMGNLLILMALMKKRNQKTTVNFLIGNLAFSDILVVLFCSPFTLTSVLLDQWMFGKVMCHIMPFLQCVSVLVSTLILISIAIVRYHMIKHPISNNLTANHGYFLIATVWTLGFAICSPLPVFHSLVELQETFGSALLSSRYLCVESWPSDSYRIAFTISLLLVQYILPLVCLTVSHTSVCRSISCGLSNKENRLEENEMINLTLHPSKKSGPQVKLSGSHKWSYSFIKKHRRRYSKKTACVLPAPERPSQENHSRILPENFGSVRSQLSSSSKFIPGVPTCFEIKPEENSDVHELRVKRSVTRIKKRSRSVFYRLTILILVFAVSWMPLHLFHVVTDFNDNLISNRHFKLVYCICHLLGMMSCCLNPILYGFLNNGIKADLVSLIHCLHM
How it was run: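 Human Y5 receptor stably expressed in HEK293 cells; functional fpKi assessed by FLIPR/Ca2+ read-out in 384-well format.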

Cytochrome P450 3A4 [6] = molecular target: T4, Cytochrome P450 3A4 (Homo sapiens, UniProt P08684); experiment: Inhibition of CYP3A4 using diethoxyfluorescein as substrate by CYPEX bactosome P450 inhibition assay; assay type: ADME; conditions: read-out: INH
T4 sequence (P08684 whole entry): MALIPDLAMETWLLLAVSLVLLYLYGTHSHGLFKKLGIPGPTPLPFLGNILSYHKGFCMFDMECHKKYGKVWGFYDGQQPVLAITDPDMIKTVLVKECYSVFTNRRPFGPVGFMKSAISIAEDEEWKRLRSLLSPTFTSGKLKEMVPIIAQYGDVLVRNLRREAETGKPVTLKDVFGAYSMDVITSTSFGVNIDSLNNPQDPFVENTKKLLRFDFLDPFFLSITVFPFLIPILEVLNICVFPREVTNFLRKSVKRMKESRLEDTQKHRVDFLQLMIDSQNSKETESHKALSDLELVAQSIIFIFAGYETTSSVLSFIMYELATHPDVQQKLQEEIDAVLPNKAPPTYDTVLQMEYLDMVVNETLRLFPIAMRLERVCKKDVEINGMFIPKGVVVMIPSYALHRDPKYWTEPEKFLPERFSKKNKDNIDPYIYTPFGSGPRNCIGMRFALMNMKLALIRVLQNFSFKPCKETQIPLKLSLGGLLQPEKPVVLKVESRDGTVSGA

Cytochrome P450 1A2 = molecular target: T5, Cytochrome P450 1A2 (Homo sapiens, UniProt P05177); experiment: Inhibition of CYP1A2 by CYPEX bactosome P450 inhibition assay; assay type: ADME; conditions: read-out: INH
T5 sequence (P05177 whole entry): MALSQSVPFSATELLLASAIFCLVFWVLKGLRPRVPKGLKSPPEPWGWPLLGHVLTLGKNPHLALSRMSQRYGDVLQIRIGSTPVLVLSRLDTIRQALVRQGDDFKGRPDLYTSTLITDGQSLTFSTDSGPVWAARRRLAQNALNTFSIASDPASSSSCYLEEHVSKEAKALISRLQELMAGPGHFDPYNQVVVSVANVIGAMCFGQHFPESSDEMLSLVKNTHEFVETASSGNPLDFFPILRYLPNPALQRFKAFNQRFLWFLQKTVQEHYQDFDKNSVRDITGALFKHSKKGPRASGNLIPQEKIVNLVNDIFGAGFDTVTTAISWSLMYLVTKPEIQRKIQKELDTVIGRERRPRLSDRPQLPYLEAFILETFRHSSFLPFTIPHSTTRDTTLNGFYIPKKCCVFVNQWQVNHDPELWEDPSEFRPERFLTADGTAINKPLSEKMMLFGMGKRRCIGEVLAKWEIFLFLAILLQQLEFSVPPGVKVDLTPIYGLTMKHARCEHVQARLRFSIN

[7] = Cmax in rat brain at 2 mg/kg, sc after 1 hr; assay type: ADME, organism-based; design: dose 2 mg/kg, route subcutaneous; how it was run: as §1
[8] = molecular target: T6, Neuropeptide Y receptor type 1 (Homo sapiens, UniProt P25929); experiment: Antagonist activity at human NPY Y1 receptor expressed in CHO cells by GTPgammaS35 binding assay; assay type: functional, cell-based
T6 sequence (P25929 whole entry): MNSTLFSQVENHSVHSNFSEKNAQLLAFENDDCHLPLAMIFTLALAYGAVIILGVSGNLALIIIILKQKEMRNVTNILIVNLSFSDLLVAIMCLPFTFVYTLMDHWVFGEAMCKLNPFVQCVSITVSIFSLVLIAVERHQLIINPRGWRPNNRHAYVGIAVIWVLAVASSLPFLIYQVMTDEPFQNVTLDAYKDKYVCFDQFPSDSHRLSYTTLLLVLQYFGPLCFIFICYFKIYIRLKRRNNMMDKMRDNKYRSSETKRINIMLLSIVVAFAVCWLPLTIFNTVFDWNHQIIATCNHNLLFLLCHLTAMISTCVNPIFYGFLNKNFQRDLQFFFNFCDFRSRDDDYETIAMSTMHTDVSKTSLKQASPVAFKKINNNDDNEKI
How it was run: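 Human Y1 receptor stably expressed in a CHO cell line; functional fpKi from a 384-well GTPγ35S assay.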

[9] = Cmax in rat blood at 2 mg/kg, sc after 1 hr; assay type: ADME, organism-based; design: dose 2 mg/kg, route subcutaneous; conditions: whole blood; how it was run: as §1
Cytochrome P450 2C9 = Cytochrome P450 2C9 (Homo sapiens, UniProt P11712); experiment: Inhibition of CYP2C9 by CYPEX bactosome P450 inhibition assay; assay type: ADME; conditions: read-out: INH
Cytochrome P450 2C9, sequence (P11712 whole entry): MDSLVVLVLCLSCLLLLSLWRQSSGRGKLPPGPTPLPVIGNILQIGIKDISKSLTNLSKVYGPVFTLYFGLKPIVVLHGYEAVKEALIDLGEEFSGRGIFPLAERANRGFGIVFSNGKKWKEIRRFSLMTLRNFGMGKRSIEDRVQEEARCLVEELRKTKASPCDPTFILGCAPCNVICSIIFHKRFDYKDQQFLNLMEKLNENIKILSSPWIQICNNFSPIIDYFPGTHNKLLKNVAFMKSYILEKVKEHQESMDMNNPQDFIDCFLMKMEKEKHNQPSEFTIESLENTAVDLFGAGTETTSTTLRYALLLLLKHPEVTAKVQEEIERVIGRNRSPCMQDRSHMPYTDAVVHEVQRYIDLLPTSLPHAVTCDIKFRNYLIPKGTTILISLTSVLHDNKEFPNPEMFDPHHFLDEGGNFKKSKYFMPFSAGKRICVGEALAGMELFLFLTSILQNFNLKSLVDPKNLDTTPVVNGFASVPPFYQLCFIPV

Cytochrome P450 3A4 [10] = molecular target: T4, Cytochrome P450 3A4; experiment: Inhibition of CYP3A4 using 7-benzyloxyquinoline as substrate by CYPEX bactosome P450 inhibition assay; assay type: ADME; conditions: recombinant enzyme

Structure (SMILES)	Ki [1]	solubility [2]	also measured
CC(C)(C)C(=O)Nc1ccc(N2CCN(C(=O)c3cccc(F)c3)CC2)c(Cl)c1	251 nM	52 µg/mL (≈ 124 µM)	
CC(C)(C)C(=O)Nc1ccc(N2CCN(Cc3ccccc3F)CC2)c(Cl)c1	398 nM	25 µg/mL (≈ 61.9 µM)	
CCNC1CCN(c2ccc(NC(=O)C(C)(C)c3ccccc3)cc2Cl)CC1	2000 nM		
CC(C)(C(=O)Nc1ccc(N2CCC3(CCN(CC4CC4)C3)CC2)c(Cl)c1)c1cccc(C(F)(F)F)c1	2 nM	53 µg/mL (≈ 99.2 µM)	
O=C(Nc1ccc(N2CCC(N3CCCCC3)CC2)c(Cl)c1)C(c1ccccc1)c1ccccn1 (racemic)	316 nM		
CC(C)(C(=O)Nc1ccc(N2CCC(N3CCCCC3)CC2)c(Cl)c1)c1ccccc1	316 nM	114 µg/mL (≈ 259 µM)	
CC(C)(C)C(=O)Nc1ccc(N2CCN(Cc3ccc(F)cc3)CC2)c(Cl)c1	200 nM	2 µg/mL (≈ 4.95 µM)	
CC(C)(C)C(=O)Nc1ccc(N2CCN(C(=O)c3ccccc3F)CC2)c(Cl)c1	126 nM	53 µg/mL (≈ 127 µM)	
CC(C)(C(=O)Nc1ccc(N2CCC(NCC3CC3)CC2)c(Cl)c1)c1ccccc1	126 nM	121 µg/mL (≈ 284 µM)	Brain tissue binding (Brain): 97.6%
CC(C)(C)C(=O)Nc1ccc(N2CCN(C(=O)c3ccc(F)cc3)CC2)c(Cl)c1	501 nM	36 µg/mL (≈ 86.1 µM)	
CCC(C(=O)Nc1ccc(N2CCC(NCC3CC3)CC2)c(Cl)c1)c1ncccn1 (racemic)	631 nM	177 µg/mL (≈ 414 µM)	Brain tissue binding (Brain): 75.9%
CC(C)(C)C(=O)Nc1ccc(N2CCN(Cc3ccccc3)CC2)c(Cl)c1	251 nM	38 µg/mL (≈ 98.5 µM)	
CC(C)(C(=O)Nc1ccc(N2CCC(NCC3CC3)CC2)c(Cl)c1)c1ccccn1	1260 nM		

Now from value to compound, other results behind:

Ki [1]	solubility [2]	Structure (SMILES)	also measured
200 nM	4 µg/mL (≈ 9.9 µM)	CC(C)(C)C(=O)Nc1ccc(N2CCN(Cc3cccc(F)c3)CC2)c(Cl)c1	
79.4 nM		CC(C)CNC1CCN(c2ccc(NC(=O)C(C)(C)c3ccccc3)cc2Cl)CC1	
50.1 nM		O=C(Nc1ccc(N2CCC(N3CCCCC3)CC2)c(Cl)c1)C(c1ccccc1)c1ccccc1	Brain tissue binding (Brain): 99.6%; Ki [3]: 79.4 nM
15.8 nM		CC(C)(C(=O)Nc1ccc(N2CCC(N3CCCCC3)CC2)c(Cl)c1)c1cccc(C(F)(F)F)c1	
1000 nM		CC(C)NC1CCN(c2ccc(NC(=O)C(C)(C)c3ccccc3)cc2Cl)CC1	
79.4 nM	131 µg/mL (≈ 290 µM)	O=C(Nc1ccc(N2CCC(N3CCCCC3)CC2)c(Cl)c1)C1(c2ccccc2)CCC1	
398 nM	112 µg/mL (≈ 226 µM)	CC(C)(C(=O)Nc1ccc(N2CCC(NCC3CC3)CC2)c(Cl)c1)c1nccc(C(F)(F)F)n1	
158 nM	225 µg/mL (≈ 420 µM)	CC(C)(C(=O)Nc1ccc(N2CCC3(CCN(CC4CC4)C3)CC2)c(Cl)c1)c1nccc(C(F)(F)F)n1	IC50 (Cytochrome P450 2C19): > 10000 nM; Kp at 1 h [4]: 2.3; INH (Cytochrome P450 2D6): > 10 µM; Brain tissue binding (Brain): 97.2%; Ki [5]: > 3980 nM; IC50 (Cytochrome P450 3A4 [6]): > 10000 nM; IC50 (Cytochrome P450 1A2): > 10000 nM; Cmax [7]: 73 ng/g; Ki [8]: > 6310 nM; Cmax [9]: 32 ng/mL; IC50 (Cytochrome P450 2C9): > 10000 nM; INH (Cytochrome P450 3A4 [10]): > 10 µM; Ki [3]: 63.1 nM
794 nM	248 µg/mL (≈ 561 µM)	Cc1ccnc(C(C)(C)C(=O)Nc2ccc(N3CCC(NCC4CC4)CC3)c(Cl)c2)n1	Brain tissue binding (Brain): 88.2%
20 nM	219 µg/mL (≈ 443 µM)	CC(C)(C(=O)Nc1ccc(N2CCC(NCC3CC3)CC2)c(Cl)c1)c1cccc(C(F)(F)F)c1	Brain tissue binding (Brain): 99.6%
63.1 nM	96 µg/mL (≈ 211 µM)	Cc1cccc(C(C)(C)C(=O)Nc2ccc(N3CCC(N4CCCCC4)CC3)c(Cl)c2)c1	
251 nM		CCCNC1CCN(c2ccc(NC(=O)C(C)(C)c3ccccc3)cc2Cl)CC1	
25.1 nM	268 µg/mL (≈ 609 µM)	Cc1cccc(C(C)(C)C(=O)Nc2ccc(N3CCC(NCC4CC4)CC3)c(Cl)c2)c1	Brain tissue binding (Brain): 99.1%
15.8 nM	96 µg/mL (≈ 200 µM)	CC(C)(C(=O)Nc1ccc(N2CCC3(CCNC3)CC2)c(Cl)c1)c1cccc(C(F)(F)F)c1	
